From ChEMBL document CHEMBL1124191, “Design of rat renin inhibitory peptides” (J Med Chem, 1988)
pIC50: −log10 of the molar value. *1 amine or outer side, *2 acyl side, *3 side chain or, on linkers, in order; H or OH if unused. Where a SMILES comes first, the peptide text is derived from it. [ ]: non-standard residue; d: D form. Ahppa(3S,4S) = O=C(C[C@H](O)[C@H](Cc1ccccc1)N[*:1])[*:2]; ACHPA = O=C(C[C@H](O)[C@H](CC1CCCCC1)N[*:1])[*:2]; 1Nal = N[C@@H](Cc1cccc2ccccc12)C(=O)O; Sta = CC(C)C[C@H](N)[C@@H](O)CC(=O)O; Cha = N[C@@H](CC1CCCCC1)C(=O)O; Chg = N[C@H](C(=O)O)C1CCCCC1; Tle = CC(C)(C)[C@H](N)C(=O)O

biological target: T1, Renin (Rattus norvegicus, UniProt P08424); test: Inhibitory activity against rat plasma renin in vitro.; assay type: cell-free
T1 sequence (P08424 whole entry): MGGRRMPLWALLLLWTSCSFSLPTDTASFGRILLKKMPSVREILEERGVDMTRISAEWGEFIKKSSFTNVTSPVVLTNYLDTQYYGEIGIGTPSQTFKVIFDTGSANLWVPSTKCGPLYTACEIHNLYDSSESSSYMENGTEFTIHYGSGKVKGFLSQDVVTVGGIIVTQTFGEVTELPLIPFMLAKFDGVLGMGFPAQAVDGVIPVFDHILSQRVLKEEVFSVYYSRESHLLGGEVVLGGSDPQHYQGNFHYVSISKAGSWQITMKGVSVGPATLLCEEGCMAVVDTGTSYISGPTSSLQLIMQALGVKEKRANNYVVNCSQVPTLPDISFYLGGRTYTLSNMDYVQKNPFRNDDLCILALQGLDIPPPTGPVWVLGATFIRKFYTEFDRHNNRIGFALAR
In short: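 Pooled EDTA rat plasma with added PMSF 5 mM, 8-hydroxyquinoline 3 mM and extra EDTA 5 mM, at pH 7.4, mixed with serial 1:10 peptide dilutions (Tris/DMSO), split, and incubated 1 h at 37 and 0 °C.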

pIC50	Compound
5.90	CC[C@H](C)[C@H](NC(=O)[C@H](Cc1ccccc1)NC(=O)[C@@H]1CCCN1C(=O)[C@H](Cc1cnc[nH]1)NC(C)=O)C(=O)N[C@@H](Cc1ccccc1)[C@@H](O)CC(=O)N[C@@H](CC(C)C)C(=O)N[C@@H](Cc1ccccc1)C(N)=O (Ac-HPFI[Ahppa(3S,4S)]LF-NH2)
7.52	CC(=O)N[C@@H](Cc1c[nH]cn1)C(=O)N1CCC[C@H]1C(=O)N[C@@H](Cc1ccccc1)C(=O)N[C@H](C(=O)N[C@@H](CC(C)C)[C@@H](O)CC(=O)N[C@@H](CC(C)C)C(=O)N[C@@H](Cc1ccccc1)C(N)=O)C(C)C
~3.00	CC(=O)N[C@@H](Cc1c[nH]cn1)C(=O)N1CCC[C@@H]1C(=O)N[C@@H](Cc1ccccc1)C(=O)N[C@H](C)C(=O)N[C@@H](CC(C)C)[C@@H](O)CC(=O)N[C@@H](CC(C)C)C(=O)N[C@@H](Cc1ccccc1)C(N)=O
5.55	CC(=O)N[C@@H](Cc1c[nH]cn1)C(=O)N1CCC[C@H]1C(=O)N[C@@H](Cc1ccccc1)C(=O)N[C@@H](Cc1c[nH]cn1)C(=O)N[C@@H](CC(C)C)[C@@H](O)CC(=O)N[C@H](C(=O)N[C@@H](Cc1ccccc1)C(N)=O)C(C)C (Ac-HPFH[Sta]VF-NH2)
7.30	CC(=O)N[C@@H](Cc1cccc2ccccc12)C(=O)N1CCC[C@H]1C(=O)N[C@@H](Cc1ccccc1)C(=O)N[C@H](C(=O)N[C@@H](CC(C)C)[C@@H](O)CC(=O)N[C@@H](CC(C)C)C(=O)N[C@@H](Cc1ccccc1)C(N)=O)C(C)C (Ac-[1Nal]PFV[Sta]LF-NH2)
7.48	CC(=O)N[C@@H](Cc1cnc[nH]1)C(=O)N1CCC[C@H]1C(=O)N[C@@H](Cc1ccccc1)C(=O)N[C@H](C(=O)N[C@@H](CC1CCCCC1)[C@@H](O)CC(=O)N[C@@H](CC(C)C)C(=O)N[C@@H](Cc1ccccc1)C(N)=O)C(C)C
6.80	CC(=O)N[C@@H](Cc1c[nH]cn1)C(=O)N1CCC[C@H]1C(=O)N[C@@H](Cc1ccccc1)C(=O)N[C@@H](Cc1c[nH]cn1)C(=O)N[C@@H](CC(C)C)[C@@H](O)CC(=O)N[C@@H](CC(C)C)C(=O)N[C@@H](CC1CCCCC1)C(N)=O (Ac-HPFH[Sta]L[Cha]-NH2)
~3.00	CC(=O)N[C@@H](Cc1c[nH]cn1)C(=O)N1CCC[C@@H]1C(=O)N[C@H](C)C(=O)N[C@@H](Cc1c[nH]cn1)C(=O)N[C@@H](CC(C)C)[C@@H](O)CC(=O)N[C@@H](CC(C)C)C(=O)N[C@@H](Cc1ccccc1)C(N)=O
7.38	CC(=O)N[C@@H](Cc1ccccc1)C(=O)N1CCC[C@H]1C(=O)N[C@@H](Cc1ccccc1)C(=O)N[C@H](C(=O)N[C@@H](CC(C)C)[C@@H](O)CC(=O)N[C@@H](CC(C)C)C(=O)N[C@@H](Cc1ccccc1)C(N)=O)C(C)C (Ac-FPFV[Sta]LF-NH2)
5.04	CC(=O)N[C@@H](Cc1c[nH]cn1)C(=O)N1CCC[C@H]1C(=O)N[C@@H](CC(C)C)C(=O)N[C@@H](Cc1c[nH]cn1)C(=O)N[C@@H](CC(C)C)[C@@H](O)CC(=O)N[C@@H](CC(C)C)C(=O)N[C@@H](Cc1ccccc1)C(N)=O
5.10	CC(C)C[C@H](NC(=O)[C@H](Cc1c[nH]cn1)NC(=O)[C@H](Cc1ccccc1)NC(=O)[C@@H]1CCCN1C(=O)[C@H](Cc1c[nH]cn1)NC(=O)[C@@H]1CCCN1)[C@@H](O)CC(=O)N[C@@H](Cc1ccc(O)cc1)C(=O)N[C@@H](Cc1ccc(O)cc1)C(=O)N[C@@H](CO)C(=O)N[C@@H](CCCCN)C(N)=O (H-PHPFH[Sta]YYSK-NH2)
~3.00	CC(=O)N[C@@H](Cc1c[nH]cn1)C(=O)N1CCC[C@H]1C(=O)N[C@H](CC(C)C)C(=O)N[C@@H](Cc1c[nH]cn1)C(=O)N[C@@H](CC(C)C)[C@@H](O)CC(=O)N[C@@H](CC(C)C)C(=O)N[C@@H](Cc1ccccc1)C(N)=O
4.46	CC(C)C[C@H](NC(=O)[C@H](Cc1cnc[nH]1)NC(=O)[C@H](Cc1ccccc1)NC(=O)[C@@H]1CCCN1C(=O)[C@H](Cc1cnc[nH]1)NC(=O)[C@@H]1CCCN1)[C@@H](O)CC(=O)N[C@@H](Cc1ccc(O)cc1)C(=O)N[C@@H](Cc1ccc(O)cc1)C(=O)N[C@@H](CCCCN)C(N)=O (H-PHPFH[Sta]YYK-NH2)
5.60	CC(=O)N[C@@H](Cc1cnc[nH]1)C(=O)N1CCC[C@H]1C(=O)N[C@@H](Cc1ccccc1)C(=O)N[C@H](C(=O)N[C@@H](CC(C)C)[C@@H](O)CC(=O)N[C@@H](CC(C)C)C(=O)N[C@@H](Cc1ccccc1)C(N)=O)C1CCCCC1 (Ac-HPF[Chg][Sta]LF-NH2)
6.43	CC[C@H](C)[C@H](NC(=O)C[C@H](O)[C@H](Cc1ccccc1)NC(=O)[C@H](Cc1c[nH]cn1)NC(=O)[C@H](Cc1ccccc1)NC(=O)[C@@H]1CCCN1C(=O)[C@H](Cc1c[nH]cn1)NC(=O)[C@@H]1CCCN1)C(=O)N[C@@H](Cc1ccccc1)C(N)=O (H-PHPFH[Ahppa(3S,4S)]IF-NH2)
6.40	CC(=O)N[C@@H](Cc1c[nH]cn1)C(=O)N1CCC[C@H]1C(=O)N[C@@H](Cc1ccccc1)C(=O)N[C@H](C(=O)N[C@@H](CC(C)C)[C@@H](O)CC(=O)N[C@@H](CC(C)C)C(=O)N[C@@H](Cc1ccccc1)C(N)=O)C(C)(C)C (Ac-HPF[Tle][Sta]LF-NH2)
~3.00	CC(=O)N[C@@H](Cc1c[nH]cn1)C(=O)N1CCC[C@H]1C(=O)N[C@@H](Cc1ccccc1)C(=O)N[C@H](CC(C)C)C(=O)N[C@@H](CC(C)C)[C@@H](O)CC(=O)N[C@@H](CC(C)C)C(=O)N[C@@H](Cc1ccccc1)C(N)=O
3.98	CC(C)C[C@H](NC(=O)[C@H](Cc1c[nH]cn1)NC(=O)[C@H](Cc1ccccc1)NC(=O)[C@@H]1CCCN1C(=O)[C@H](Cc1c[nH]cn1)NC(=O)[C@@H]1CCCN1)[C@@H](O)CC(=O)N[C@H](C(=O)N[C@H](C(N)=O)[C@@H](C)O)[C@@H](C)O (H-PHPFH[Sta]TT-NH2)
6.11	CC(C)C[C@H](NC(=O)C[C@H](O)[C@H](CC(C)C)NC(=O)[C@H](Cc1c[nH]cn1)NC(=O)[C@H](Cc1ccccc1)NC(=O)[C@@H]1CCCN1C(=O)[C@H](Cc1c[nH]cn1)NC(=O)[C@@H]1CCCN1)C(=O)N[C@@H](Cc1ccc(O)cc1)C(=O)N[C@@H](Cc1ccc(O)cc1)C(N)=O (H-PHPFH[Sta]LYY-NH2)
5.72	CC(=O)N[C@@H](Cc1cnc[nH]1)C(=O)N1CCC[C@H]1C(=O)N[C@@H](Cc1ccccc1)C(=O)N[C@@H](Cc1cnc[nH]1)C(=O)N[C@@H](CC(C)C)[C@@H](O)CC(=O)N[C@H](C(=O)N[C@@H](Cc1ccccc1)C(N)=O)C(C)(C)C (Ac-HPFH[Sta][Tle]F-NH2)
6.55	CC(=O)N[C@H](C(=O)N1CCC[C@H]1C(=O)N[C@@H](Cc1ccccc1)C(=O)N[C@H](C(=O)N[C@@H](CC(C)C)[C@@H](O)CC(=O)N[C@@H](CC(C)C)C(=O)N[C@@H](Cc1ccccc1)C(N)=O)C(C)C)C1CCCCC1 (Ac-[Chg]PFV[Sta]LF-NH2)
5.57	CC(=O)N[C@@H](Cc1c[nH]cn1)C(=O)N1CCC[C@H]1C(=O)N[C@@H](Cc1ccccc1)C(=O)N[C@@H](Cc1c[nH]cn1)C(=O)N[C@@H](CC(C)C)[C@@H](O)CC(=O)N[C@@H](CC1CCCCC1)C(=O)N[C@@H](Cc1ccccc1)C(N)=O (Ac-HPFH[Sta][Cha]F-NH2)
6.62	CC(C)C[C@H](NC(=O)C[C@H](O)[C@H](CC(C)C)NC(=O)[C@H](Cc1cnc[nH]1)NC(=O)[C@H](Cc1ccccc1)NC(=O)[C@@H]1CCCN1C(=O)[C@H](Cc1cnc[nH]1)NC(=O)[C@@H]1CCCN1)C(=O)N[C@@H](Cc1ccccc1)C(N)=O (H-PHPFH[Sta]LF-NH2)
7.19	CC[C@H](C)[C@H](NC(=O)C[C@H](O)[C@H](CC1CCCCC1)NC(=O)[C@H](Cc1c[nH]cn1)NC(=O)[C@H](Cc1ccccc1)NC(=O)[C@@H]1CCCN1C(=O)[C@H](Cc1c[nH]cn1)NC(=O)[C@@H]1CCCN1)C(=O)N[C@@H](Cc1ccccc1)C(N)=O (H-PHPFH[ACHPA]IF-NH2)
5.89	CC(C)[C@H](NC(=O)C[C@H](O)[C@H](Cc1ccccc1)NC(=O)[C@H](Cc1c[nH]cn1)NC(=O)[C@H](Cc1ccccc1)NC(=O)[C@@H]1CCCN1C(=O)[C@H](Cc1c[nH]cn1)NC(=O)[C@@H]1CCCN1)C(=O)N[C@@H](Cc1ccc(O)cc1)C(=O)N[C@@H](CCCCN)C(N)=O (H-PHPFH[Ahppa(3S,4S)]VYK-NH2)
6.19	CC(=O)N[C@@H](Cc1cnc[nH]1)C(=O)N1CCC[C@H]1C(=O)N[C@@H](CC1CCCCC1)C(=O)N[C@@H](Cc1cnc[nH]1)C(=O)N[C@@H](CC(C)C)[C@@H](O)CC(=O)N[C@@H](CC(C)C)C(=O)N[C@@H](Cc1ccccc1)C(N)=O (Ac-HP[Cha]H[Sta]LF-NH2)
5.00	CC[C@H](C)[C@H](NC(=O)C[C@H](O)[C@H](CC(C)C)NC(=O)[C@H](Cc1c[nH]cn1)NC(=O)[C@H](Cc1ccccc1)NC(=O)[C@@H]1CCCN1C(=O)[C@H](Cc1c[nH]cn1)NC(=O)[C@@H]1CCCN1)C(=O)N[C@@H](Cc1ccccc1)C(N)=O (H-PHPFH[Sta]IF-NH2)
6.68	CC(=O)N[C@@H](Cc1cnc[nH]1)C(=O)N1CCC[C@H]1C(=O)N[C@@H](Cc1ccccc1)C(=O)N[C@@H](Cc1cnc[nH]1)C(=O)N[C@@H](CC(C)C)[C@@H](O)CC(=O)N[C@@H](CC(C)C)C(=O)N[C@@H](Cc1ccccc1)C(N)=O
6.66	CC(=O)N[C@@H](Cc1c[nH]cn1)C(=O)N1CCC[C@H]1C(=O)N[C@@H](Cc1cccc2ccccc12)C(=O)N[C@@H](Cc1c[nH]cn1)C(=O)N[C@@H](CC(C)C)[C@@H](O)CC(=O)N[C@@H](CC(C)C)C(=O)N[C@@H](Cc1ccccc1)C(N)=O (Ac-HP[1Nal]H[Sta]LF-NH2)
6.57	CC(=O)N[C@@H](Cc1cnc[nH]1)C(=O)N1CCC[C@H]1C(=O)N[C@@H](Cc1ccccc1)C(=O)N[C@@H](Cc1cnc[nH]1)C(=O)N[C@@H](CC(C)C)[C@@H](O)CC(=O)N[C@@H](CC(C)C)C(=O)N[C@H](C(N)=O)C(C)C (Ac-HPFH[Sta]LV-NH2)
